Holding throughout (type): functional
The subject of experiment [1] is Enterobacter cloacae. The experiment can be described thus: In vitro minimum inhibitory concentration (MIC) against Enterobacter cloacae A 9656 at 37 degrees C for 18 h.
Experiment [2] concerns Enterococcus faecalis. The experiment can be described thus: In vitro minimum inhibitory concentration (MIC) against Enterococcus faecalis A 9808 at 37 degrees C for 18 h. The gist of the method: (§1)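 Two-fold serial broth dilution in nutrient broth. Inoculum adjusted to 10^6 cfu/mL. Compounds tested from 0.0005 to 250 µg/mL.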
Experiment [3] deals with Pseudomonas aeruginosa. In words: In vitro minimum inhibitory concentration (MIC) against Pseudomonas aeruginosa A 9843 at 37 degree C for 18 h. The gist of the method:
as §1

Experiment [4] deals with Klebsiella pneumoniae. In words: In vitro minimum inhibitory concentration (MIC) against Klebsiella pneumoniae A 9664 at 37 degrees C for 18 h. In outline:
as §1

The test system of experiment [5] is Escherichia coli. In words: In vitro minimum inhibitory concentration (MIC) against Escherichia coli A 15119 at 37 degrees C for 18 h. In outline:
as §1

For experiment [6], the system named is Staphylococcus aureus. In words: In vitro minimum inhibitory concentration (MIC) against Staphylococcus aureus Smith A 9537 at 37 degrees C for 18 hr. The gist of the method:
as §1

Experiment [7] relates to Enterococcus faecium. In words: In vitro minimum inhibitory concentration (MIC) against Enterococcus faecium A 24885 at 37 degrees C for 18 h. In outline: as §1
Experiment [8] deals with Morganella morganii. In words: In vitro minimum inhibitory concentration (MIC) against Morganella morganii A 15153 at 37 degrees C for 18 h. The gist of the method: as §1
Experiment [9] concerns Serratia marcescens. The experiment can be described thus: In vitro minimum inhibitory concentration (MIC) against Serratia marcescens A 20019 at 37 degrees C for 18 hr. The gist of the method:
as §1

In brackets after ≈: the same amount, converted by molar mass.

Consider `CN(C)C1CCN(c2nc3c(cc2F)c(=O)c(C(=O)O)cn3C(C)(C)C)C1` (stereo not drawn), for which the MIC came to 1 µg/mL (≈ 2.66 µM) in [1]; 0.5 µg/mL (≈ 1.33 µM) in [2]; 1 µg/mL (≈ 2.66 µM) in experiment [3]; 0.13 µg/mL (≈ 0.345 µM) in experiment [4]; 0.25 µg/mL (≈ 0.664 µM) in [5]; 0.03 µg/mL (≈ 0.0797 µM) in experiment [6]. For the same molecule, the results for the MIC in [7], in experiment [8] and in [9] were 8 µg/mL (≈ 21.3 µM), 0.5 µg/mL (≈ 1.33 µM) and 1 µg/mL (≈ 2.66 µM), respectively.
On to `CCNCC1CCN(c2cc3c(cc2F)c(=O)c(C(=O)O)cn3C(C)(C)C)C1` (stereo not drawn), for which the MIC stood at 0.5 µg/mL (≈ 1.28 µM) in [1]; 0.5 µg/mL (≈ 1.28 µM) in experiment [2]; 8 µg/mL (≈ 20.5 µM) in experiment [3]; 1 µg/mL (≈ 2.57 µM) in experiment [4]; 0.25 µg/mL (≈ 0.642 µM) in experiment [5]; 0.06 µg/mL (≈ 0.154 µM) in experiment [6]. Further, the minimum inhibitory concentration (MIC) in experiment [7] turned out to be 4 µg/mL (≈ 10.3 µM); in experiment [8], 2 µg/mL (≈ 5.14 µM); in experiment [9], 8 µg/mL (≈ 20.5 µM).
For the molecule `CC(C)(C)n1cc(C(=O)O)c(=O)c2cc(F)c(N3C[C@@H](N)[C@H](F)C3)nc21.CS(=O)(=O)O`, the MIC in [1] was determined as 0.5 µg/mL; in [2], 0.25 µg/mL; in experiment [3], 2 µg/mL; in experiment [4], 0.5 µg/mL; in [5], 0.5 µg/mL; in experiment [6] it was 0.003 µg/mL. For the same molecule, the MIC in experiment [7] was 2 µg/mL; in experiment [8], 0.5 µg/mL; in [9], 0.5 µg/mL.
With `CC(C)(C)n1cc(C(=O)O)c(=O)c2cc(F)c(N3CCNC(c4ccccc4)C3)cc21.CS(=O)(=O)O` (stereo not drawn), the MIC in experiment [1] amounted to 0.13 µg/mL; in [2], 0.5 µg/mL; in [3] it was 1 µg/mL; in experiment [4], 0.25 µg/mL; in experiment [5], 0.06 µg/mL; in experiment [6] it was 0.06 µg/mL. The results for the MIC in [7], in experiment [8] and in experiment [9] were 4 µg/mL, 0.5 µg/mL and 2 µg/mL, respectively.
As to `CC(C)(C)n1cc(C(=O)O)c(=O)c2cc(F)c(N3CCNC(c4ccccc4)C3)nc21.CS(=O)(=O)O` (stereo not drawn), the MIC in [1] was found to be 0.06 µg/mL; in [2] it was 1 µg/mL; in experiment [3], 4 µg/mL; in [4], 0.06 µg/mL; in experiment [5] it was 0.06 µg/mL; in experiment [6], 0.03 µg/mL. Besides, the MIC in experiment [7] came out at 8 µg/mL; in experiment [8], 1 µg/mL; in [9], 2 µg/mL.
In the case of `CC(C)(C)n1cc(C(=O)O)c(=O)c2cc(F)c(N3CCNC(CF)C3)cc21` (stereo not drawn), the MIC worked out at 0.13 µg/mL (≈ 0.343 µM) in experiment [1]; 2 µg/mL (≈ 5.27 µM) in experiment [2]; 4 µg/mL (≈ 10.5 µM) in [3]; 0.13 µg/mL (≈ 0.343 µM) in experiment [4]; 0.25 µg/mL (≈ 0.659 µM) in [5]; 0.13 µg/mL (≈ 0.343 µM) in experiment [6]. For the same molecule, the MIC in experiment [7] amounted to 8 µg/mL (≈ 21.1 µM); in experiment [8] it was 0.5 µg/mL (≈ 1.32 µM); in [9], 1 µg/mL (≈ 2.64 µM).
Turning to `CC(C)(C)n1cc(C(=O)O)c(=O)c2cc(F)c(N3CC4CCC(C3)N4)nc21.CS(=O)(=O)O`, the MIC in [1] was 0.25 µg/mL; in [2], 1 µg/mL; in experiment [3], 4 µg/mL; in experiment [4], 0.13 µg/mL; in experiment [5], 0.13 µg/mL; in experiment [6] it was 0.06 µg/mL. In addition, the values for the MIC in experiment [7], in [8] and in experiment [9] were 4 µg/mL, 0.5 µg/mL and 1 µg/mL, respectively.
Regarding `CC1CN(c2nc3c(cc2F)c(=O)c(C(=O)O)cn3C(C)(C)C)CCN1C` (stereo not drawn), the MIC in experiment [1] came to 0.06 µg/mL (≈ 0.159 µM); in [2] it was 1 µg/mL (≈ 2.66 µM); in experiment [3] it was 4 µg/mL (≈ 10.6 µM); in experiment [4] it was 0.13 µg/mL (≈ 0.345 µM); in experiment [5], 0.03 µg/mL (≈ 0.0797 µM); in experiment [6], 0.13 µg/mL (≈ 0.345 µM). For the same molecule, the results for the MIC in [7], in [8] and in [9] were 4 µg/mL (≈ 10.6 µM), 1 µg/mL (≈ 2.66 µM) and 1 µg/mL (≈ 2.66 µM), respectively.
For the molecule `CC[C@H]1CN(c2nc3c(cc2F)c(=O)c(C(=O)O)cn3C(C)(C)C)C[C@@H]1N.CS(=O)(=O)O`, the MIC was found to be 0.03 µg/mL in [1]; 0.13 µg/mL in experiment [2]; 1 µg/mL in experiment [3]; 0.06 µg/mL in experiment [4]; 0.03 µg/mL in experiment [5]; 0.015 µg/mL in experiment [6]. Also, the values for the MIC in [7], in [8] and in experiment [9] were 2 µg/mL, 0.25 µg/mL and 0.25 µg/mL, respectively.
With `CC[C@H]1CN(c2nc3c(cc2F)c(=O)c(C(=O)O)cn3C(C)(C)C)C[C@H]1N.Cl`, the minimal inhibitory concentration (MIC) was 0.06 µg/mL in experiment [1]; 0.25 µg/mL in experiment [2]; 1 µg/mL in experiment [3]; 0.13 µg/mL in experiment [4]; 0.13 µg/mL in experiment [5]; 0.015 µg/mL in experiment [6]. For the same molecule, the figures for the MIC in experiment [7], in [8] and in [9] were 2 µg/mL, 0.5 µg/mL and 0.5 µg/mL, respectively.
`CC(C)(C)n1cc(C(=O)O)c(=O)c2cc(F)c(N3CC4CCC3CN4)nc21` (stereo not drawn): the minimum inhibitory concentration (MIC) in experiment [1] worked out at 0.06 µg/mL (≈ 0.16 µM); in experiment [2], 0.5 µg/mL (≈ 1.34 µM); in experiment [3], 1 µg/mL (≈ 2.67 µM); in experiment [4], 0.13 µg/mL (≈ 0.347 µM); in experiment [5] it was 0.13 µg/mL (≈ 0.347 µM); in experiment [6] it was 0.03 µg/mL (≈ 0.0801 µM). The results for the MIC in experiment [7], in experiment [8] and in experiment [9] were 2 µg/mL (≈ 5.34 µM), 1 µg/mL (≈ 2.67 µM) and 1 µg/mL (≈ 2.67 µM), respectively.
For `CC(C)(C)n1cc(C(=O)O)c(=O)c2cc(F)c(N3CCC(CN)C3)cc21` (stereo not drawn), the MIC in [1] worked out at 0.25 µg/mL (≈ 0.692 µM); in [2], 0.25 µg/mL (≈ 0.692 µM); in experiment [3], 0.5 µg/mL (≈ 1.38 µM); in [4], 0.25 µg/mL (≈ 0.692 µM); in [5], 0.25 µg/mL (≈ 0.692 µM); in experiment [6], 0.03 µg/mL (≈ 0.083 µM). Also, the figures for the MIC in experiment [7], in experiment [8] and in experiment [9] were 0.5 µg/mL (≈ 1.38 µM), 2 µg/mL (≈ 5.53 µM) and 2 µg/mL (≈ 5.53 µM), respectively.
For `CNC1CCN(c2nc3c(cc2F)c(=O)c(C(=O)O)cn3C(C)(C)C)C1` (stereo not drawn), the minimal inhibitory concentration (MIC) in [1] came to 0.06 µg/mL (≈ 0.166 µM); in [2], 0.5 µg/mL (≈ 1.38 µM); in [3], 2 µg/mL (≈ 5.52 µM); in experiment [4] it was 0.13 µg/mL (≈ 0.359 µM); in experiment [5] it was 0.06 µg/mL (≈ 0.166 µM); in experiment [6], 0.06 µg/mL (≈ 0.166 µM). Besides, the figures for the minimum inhibitory concentration (MIC) in [7], in experiment [8] and in [9] were 8 µg/mL (≈ 22.1 µM), 0.5 µg/mL (≈ 1.38 µM) and 1 µg/mL (≈ 2.76 µM), respectively.
As to `CN1C2CCC1CN(c1nc3c(cc1F)c(=O)c(C(=O)O)cn3C(C)(C)C)C2.CS(=O)(=O)O`, the MIC in experiment [1] was found to be 0.25 µg/mL; in [2], 2 µg/mL; in experiment [3], 4 µg/mL; in [4], 0.1 µg/mL; in [5], 0.5 µg/mL; in experiment [6] it was 0.25 µg/mL. For the same molecule, the MIC was 16 µg/mL in experiment [7], 2 µg/mL in experiment [8] and 2 µg/mL in experiment [9].
For `CC(C)(C)n1cc(C(=O)O)c(=O)c2cc(F)c(N3CC4CCC3CN4)cc21` (stereo not drawn), the MIC turned out to be 0.25 µg/mL (≈ 0.669 µM) in [1]; 1 µg/mL (≈ 2.68 µM) in [2]; 2 µg/mL (≈ 5.36 µM) in [3]; 0.25 µg/mL (≈ 0.669 µM) in [4]; 0.5 µg/mL (≈ 1.34 µM) in [5]; 0.13 µg/mL (≈ 0.348 µM) in experiment [6]. The MIC in experiment [7] was 4 µg/mL (≈ 10.7 µM); in experiment [8], 1 µg/mL (≈ 2.68 µM); in [9], 2 µg/mL (≈ 5.36 µM).
Regarding `CC(C)(C)n1cc(C(=O)O)c(=O)c2cc(F)c(N3CCC(CN)C3)nc21` (stereo not drawn), the MIC in experiment [1] amounted to 0.5 µg/mL (≈ 1.38 µM); in [2], 0.25 µg/mL (≈ 0.69 µM); in experiment [3], 1 µg/mL (≈ 2.76 µM); in [4], 0.25 µg/mL (≈ 0.69 µM); in experiment [5] it was 0.5 µg/mL (≈ 1.38 µM); in [6], 0.03 µg/mL (≈ 0.0828 µM). Besides, the results for the MIC in experiment [7], in [8] and in experiment [9] were 2 µg/mL (≈ 5.52 µM), 1 µg/mL (≈ 2.76 µM) and 2 µg/mL (≈ 5.52 µM), respectively.
Regarding `CC(C)(C)n1cc(C(=O)O)c(=O)c2cc(F)c(N3C4CCC3CNC4)nc21.CS(=O)(=O)O`, the MIC in [1] was 0.25 µg/mL; in experiment [2], 0.5 µg/mL; in [3], 2 µg/mL; in experiment [4], 0.13 µg/mL; in [5], 0.06 µg/mL; in [6], 0.06 µg/mL. Further, the figures for the MIC in [7], in experiment [8] and in [9] were 4 µg/mL, 0.5 µg/mL and 0.5 µg/mL, respectively.

By MIC is commonly meant the lowest concentration found to suppress growth.

The values are drawn from ChEMBL document CHEMBL1124759, “Fluoronaphthyridines and quinolones as antibacterial agents. 2. Synthesis and structure-activity relationships of new 1-tert-butyl 7-substituted derivatives” (J Med Chem, 1990).
